Published values collected from several papers.
Lines come from different studies, so protocols differ.

SMILES	tested on	assay	system	setting	measurement	value
CCOc1ccc(N(C)S(=O)(=O)c2cc(Cl)sc2C(=O)Nc2cc(Cl)cc(C(=O)O)c2)cc1OC	–	–	male C57BL/6 mouse, brain	intraperitoneal, 10 mg/kg	MRT(0-inf)	0.854 h
CCCCCCCCNCC(O)c1cc(Cl)cc2c1-c1ccc(Cl)cc1C2 (racemic)	HepG2	cell growth or viability	–	48 h	CC50	5.9 µM
CC[S+]([O-])c1nc(-c2cccc(OCc3ccccc3)c2)cc(C(F)(F)F)n1 (centres unmarked)	HEK-293T	cell growth or viability, ATP luminescence	–	24 h	CC50	20 µM
C=CS(=O)(=O)c1ccc(Nc2nc(OCC3CCCCC3)c3nc[nH]c3n2)cc1	–	–	male BALB/c mouse, plasma	intraperitoneal, 20 mg/kg, single dose	MRT(0-t)	2.26 h
CCN1CCN(Cc2ccc(NC(=O)c3ccc(C)c(NC(=O)c4cncc(-c5cccs5)c4)c3)cc2C(F)(F)F)CC1	–	–	mouse, plasma	intraperitoneal, 20 mg/kg, single dose	MRT	3.52 h
CCS(=O)(=O)c1nc(C)cc(-c2ccccc2)n1	HEK-293T	cell growth or viability, ATP luminescence	–	24 h	CC50	> 60 µM
CCCCCNC[C@H](O)c1cc(Cl)cc2c1-c1ccc(Cl)cc1C2	HepG2	cell growth or viability	–	48 h	CC50	6.3 µM
CC(=O)O[C@@]12CO[C@@H]1C[C@H](O)[C@@]1(C)C(=O)[C@H](O)C3=C(C)[C@@H](OC(=O)[C@H](O)[C@@H](NC(=O)OC(C)(C)C)c4ccccc4)C[C@@](O)([C@@H](OC(=O)c4ccccc4)[C@H]21)C3(C)C	–	–	male Kunming mouse, lung	oral, 20 mg/kg	MRT	1.8 h
